Measured values pooled from the literature.
Compare with care: the assays were run in different laboratories.
Target: Beta-adrenergic receptor kinase 1 (GRK2, Homo sapiens, UniProt P25098)
Residues used in one study (P25098 1-689): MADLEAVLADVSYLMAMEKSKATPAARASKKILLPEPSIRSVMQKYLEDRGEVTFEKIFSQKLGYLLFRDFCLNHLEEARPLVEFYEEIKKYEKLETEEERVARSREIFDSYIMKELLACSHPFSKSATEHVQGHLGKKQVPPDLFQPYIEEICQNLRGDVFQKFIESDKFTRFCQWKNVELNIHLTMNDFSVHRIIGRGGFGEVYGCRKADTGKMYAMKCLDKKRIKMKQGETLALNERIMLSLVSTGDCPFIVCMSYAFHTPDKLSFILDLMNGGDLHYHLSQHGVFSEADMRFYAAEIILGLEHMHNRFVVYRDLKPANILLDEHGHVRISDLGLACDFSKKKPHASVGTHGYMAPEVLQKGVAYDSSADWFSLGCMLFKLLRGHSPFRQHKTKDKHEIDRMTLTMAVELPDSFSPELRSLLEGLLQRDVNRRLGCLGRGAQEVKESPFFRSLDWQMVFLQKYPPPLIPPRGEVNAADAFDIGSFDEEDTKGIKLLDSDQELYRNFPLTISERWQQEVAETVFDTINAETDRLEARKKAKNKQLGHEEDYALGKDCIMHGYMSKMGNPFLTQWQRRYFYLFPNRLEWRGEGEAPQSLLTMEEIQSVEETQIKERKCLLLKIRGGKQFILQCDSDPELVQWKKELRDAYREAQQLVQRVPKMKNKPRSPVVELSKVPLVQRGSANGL

| SMILES | observed | action | method | concentration | measurement | value |
| --- | --- | --- | --- | --- | --- | --- |
| COc1cc2ncnc(Nc3ccc(Oc4ccccc4)cc3C)c2cc1OC | enzyme activity | inhibitor | – | 1 µM | inhibition | -1% |
| O=C1NC(=O)c2cc(Nc3ccc(F)cc3)c(Nc3ccc(F)cc3)cc21 | cell-free assay | – | – | 0.5 µM | remaining signal | 104% |
| C[C@H](NC(=O)c1cnc2n1[C@](C)(Cc1ccc(C#N)cc1)C(=O)N2c1cc(Cl)c(F)c(Cl)c1)C(=O)NC1(c2ccccn2)CC1 | cell-free assay | – | competition with immobilised ligand | 1 µM | remaining binding | 100% |
| N[C@H]1CCN(c2nccc(-c3cnn4ncccc34)n2)C1 | binding | – | competition with immobilised ligand | 1 µM | remaining binding | 80% |
| O=C(Nc1cnn(-c2csc(C(=O)NC3COC3)c2)c1)Nc1ccccc1Cl | enzyme activity | inhibitor | – | 5 µM | remaining activity | 96.1% |
| CC(C)(C)c1nc(-c2cccc(NS(=O)(=O)c3c(F)cccc3F)c2F)c(-c2ccnc(N)n2)s1 | enzyme activity | inhibitor | radiometric | 1 µM | remaining activity | 95% |
| Cc1ccc(C(=O)Nc2ccc(CN3CCN(C)CC3)c(C(F)(F)F)c2)cc1C#Cc1cnc2cccnn12 | enzyme activity | inhibitor | – | 23.5 nM | remaining activity | 77% |
| CN(C(=O)c1ccccc1)c1cc(N(C)c2ccc3c(c2)CCc2ccc(C(=O)NCCN4CCOCC4)cc2C3=O)ccc1F | cell-free assay | – | competition with immobilised ligand | 1 µM | remaining binding | 100% |
| COc1cc(Cl)c(C(=O)N[C@@H](CN[C@H]2CC[C@@H](N)CC2)Cc2ccc(C#N)cc2)cc1-c1ccc(CN[C@H](C)c2ccc(C)cc2)o1 | enzyme activity | inhibitor | – | 1 µM | remaining activity | 105% |
| COc1cccc2c(NCc3ccccc3)nc(-n3c(N)nc4ccccc43)nc12 | target engagement in cells | inhibitor | chemoproteomics | 20 mM | inhibition | -14.5% |
| O=C(Nc1cccnn1)N1CC(C/C=C/c2cncc(Oc3ccc(C(F)(F)F)cn3)n2)C1 | cell-free assay | – | competition with immobilised ligand | 1 µM | remaining binding | 96% |
| O=C(Nc1cnn(-c2csc(C(=O)NC3COC3)c2)c1)Nc1c(F)cccc1Cl | enzyme activity | inhibitor | – | 5 µM | remaining activity | 106% |
| O=C(O)[C@H]1[C@H](Cn2nnc3ccccc3c2=O)CC[C@@H]1C(=O)c1ccc(OCCC2CCOCC2)cc1 | cell-free assay | – | competition with immobilised ligand | 1 µM | remaining binding | 61% |
| Nc1ncnc2occ(-c3ccc(NC(=O)Nc4cc(C(F)(F)F)ccc4F)cc3)c12 | cell-free assay | inhibitor | – | 20 µM | remaining signal | 81% |
| Cc1ccc(C(=O)NCc2ccsc2)cc1C#Cc1cn(C(C)C)c2ncnc(N)c12 | enzyme activity | inhibitor | – | 1 µM | activity vs control | 101% |
| O=C(NCc1ncc(C(F)(F)F)cc1Cl)c1ccc2c(c1)C1(CCS(=O)(=O)CC1)[C@H](C1CC1)N2S(=O)(=O)c1ccc(F)cc1 | cell-free assay | – | competition with immobilised ligand | 1 µM | remaining binding | 56% |
